# Results: ChEMBL document CHEMBL4177753, “Structural Modification of Natural Product Ganomycin I Leading to Discovery of a α-Glucosidase and HMG-CoA Reductase Dual Inhibitor Improving Obesity and Metabolic Dysfunction in Vivo” (J Med Chem, 2018)
# The source made the active and inactive calls. No cut-off for these calls is given here.
# Assays:
# Mus musculus [1] = assay: Antiobesity activity in ob/ob mouse assessed as change in lean mass at 3 mg/kg administered daily via oral gavage for 31 days; assay type: functional, organism-based
# Method in brief: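 Male ob/ob mice, n = 10 per group, grouped by blood glucose and body weight. Daily gavage at 0.3, 1.0 or 3.0 mg/kg in soybean vehicle, with soybean vehicle controls and C57BL/6J controls. Body weight, cumulative food intake, LEE index, fat mass and lean mass recorded. Mean ± SEM, one-way ANOVA with Tukey test.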
# Mus musculus [2] = assay: Antiobesity activity in C57BL/6J DIO mouse assessed as reduction in weight gain at 3 mg/kg administered daily via oral gavage for 5 weeks relative to vehicle-treated control; assay type: functional; parameters: scale not given: the % may be the effect or the level left
# Method in brief: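 Male C57BL/6J mice on high-fat diet, n = 8 per group, grouped by blood glucose and body weight. Daily oral gavage at 0.3, 1.0 or 3.0 mg/kg in soybean vehicle for 5 weeks. Vehicle groups were on normal diet and on high-fat diet.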
# Mus musculus [3] = assay: Hypoglycemic activity in ob/ob mouse assessed as decrease in fasting blood glucose levels administered daily via oral gavage for 28 days; assay type: functional, organism-based
# Method in brief: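 Male ob/ob mice, n = 10 per group, daily gavage at 0.3, 1.0 or 3.0 mg/kg in soybean vehicle. Fasting and free-diet blood glucose and HbA1c measured.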
# Mus musculus [4] = assay: Hypolipidemic activity in ob/ob mouse assessed as decrease in liver total cholesterol levels at 0.3 to 3 mg/kg administered daily via oral gavage for 31 days; assay type: functional, organism-based
# Neisseria = assay: Decrease in Neisseri levels in cecum of ob/ob mouse at 3 mg/kg administered daily via oral gavage for 31 days by 16S rRNA gene high-throughput sequencing method; assay type: functional, organism-based
# Method in brief: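 Male ob/ob mice dosed daily by gavage at 1.0 or 3.0 mg/kg, compared with vehicle group. DNA extracted from about 150 mg caecum contents. 16S rRNA V3–V4 region amplified and sequenced on Illumina HiSeq PE250. Community compared by NMDS/MRPP; discriminant taxa identified by LEfSe.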
# Mus musculus [5] = assay: Antiobesity activity in antibiotic-treated ob/ob mouse assessed as reduction in cumulative food intake at 3 mg/kg administered daily via oral gavage for 18 days; assay type: functional, organism-based
# Method in brief: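 Male ob/ob mice given drinking water with ampicillin (1 g/L), vancomycin and other antibiotics for three weeks. Groups of n = 8 were dosed at 3.0 mg/kg/day by mouth in soybean vehicle, alongside non-antibiotic ob/ob groups. Weight gain and food intake recorded.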
structure (smiles),measurement,setting,value
CC(C)=CCC/C(C)=C/CCC1=C[C@H](c2ccc(C(C)(C)C)cc2)OC1=O,Activity,Mus musculus [1],inactive
same,Activity,Mus musculus [2],25.4%
same,Activity,Mus musculus [3],Dose-dependent effect
same,Activity,Mus musculus [4],Active
same,Activity,Neisseria,Active
same,Activity,Mus musculus [5],inactive
